In ChEMBL document CHEMBL1137121, “Oxamides as novel NR2B selective NMDA receptor antagonists” (Bioorg Med Chem Lett, 2004):
pIC50: −log10 of the molar value. Active and inactive are the calls of the source. The calls are words filed in the database; no cut-off is given here.

How the values were obtained:
[1] = molecular target: Glutamate [NMDA] receptor; assay: Inhibition of [3H]-Ro-25-6981 binding to NMDA receptor; format: protein-complex assay
[2] = molecular target: Glutamate NMDA receptor; GRIN1/GRIN2B (Homo sapiens, UniProt Q05586+Q13224); assay: Inhibition of NMDA-evoked increased intracellular [Ca2+] in cells expressing NR1/NR2B receptor; format: cell-based
Mus musculus [3] = assay: In vivo analgesic activity was tested using formalin test in mouse upon p.o. administration; format: functional; conditions: po
Procedure, shortened: (§1)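 Mice were pretreated orally with the compound suspended in 5% Tween-80, then given formalin into the hindpaw. Licking was counted 20–25 min after the formalin injection. Percentage inhibition was calculated for each dose, and the dose giving a half-maximal effect (ED50) was determined.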

Mus musculus [4] = assay: In vivo analgesic activity was tested using formalin test in mouse upon i.p. administration; format: functional; conditions: ip
Procedure, shortened: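 Mice were pretreated intraperitoneally before formalin injection into the hindpaw. Licking behaviour was counted 20–25 min after the formalin injection. Percentage inhibition was calculated per dose, and the ED50 (the dose producing a half-maximal effect) was derived.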

Mus musculus [5] = assay: In vivo analgesic activity was tested using formalin test in mouse upon p.o. administration; IA is inactive; format: functional, organism-based; procedure, shortened: as §1
Mus musculus [6] = assay: In vivo analgesic activity was tested using formalin test in mouse upon s.c. administration; format: functional; conditions: sc

Glutamate NMDA receptor; GRIN1/GRIN2B, sequence (Q13224 whole entry, other chains not shown): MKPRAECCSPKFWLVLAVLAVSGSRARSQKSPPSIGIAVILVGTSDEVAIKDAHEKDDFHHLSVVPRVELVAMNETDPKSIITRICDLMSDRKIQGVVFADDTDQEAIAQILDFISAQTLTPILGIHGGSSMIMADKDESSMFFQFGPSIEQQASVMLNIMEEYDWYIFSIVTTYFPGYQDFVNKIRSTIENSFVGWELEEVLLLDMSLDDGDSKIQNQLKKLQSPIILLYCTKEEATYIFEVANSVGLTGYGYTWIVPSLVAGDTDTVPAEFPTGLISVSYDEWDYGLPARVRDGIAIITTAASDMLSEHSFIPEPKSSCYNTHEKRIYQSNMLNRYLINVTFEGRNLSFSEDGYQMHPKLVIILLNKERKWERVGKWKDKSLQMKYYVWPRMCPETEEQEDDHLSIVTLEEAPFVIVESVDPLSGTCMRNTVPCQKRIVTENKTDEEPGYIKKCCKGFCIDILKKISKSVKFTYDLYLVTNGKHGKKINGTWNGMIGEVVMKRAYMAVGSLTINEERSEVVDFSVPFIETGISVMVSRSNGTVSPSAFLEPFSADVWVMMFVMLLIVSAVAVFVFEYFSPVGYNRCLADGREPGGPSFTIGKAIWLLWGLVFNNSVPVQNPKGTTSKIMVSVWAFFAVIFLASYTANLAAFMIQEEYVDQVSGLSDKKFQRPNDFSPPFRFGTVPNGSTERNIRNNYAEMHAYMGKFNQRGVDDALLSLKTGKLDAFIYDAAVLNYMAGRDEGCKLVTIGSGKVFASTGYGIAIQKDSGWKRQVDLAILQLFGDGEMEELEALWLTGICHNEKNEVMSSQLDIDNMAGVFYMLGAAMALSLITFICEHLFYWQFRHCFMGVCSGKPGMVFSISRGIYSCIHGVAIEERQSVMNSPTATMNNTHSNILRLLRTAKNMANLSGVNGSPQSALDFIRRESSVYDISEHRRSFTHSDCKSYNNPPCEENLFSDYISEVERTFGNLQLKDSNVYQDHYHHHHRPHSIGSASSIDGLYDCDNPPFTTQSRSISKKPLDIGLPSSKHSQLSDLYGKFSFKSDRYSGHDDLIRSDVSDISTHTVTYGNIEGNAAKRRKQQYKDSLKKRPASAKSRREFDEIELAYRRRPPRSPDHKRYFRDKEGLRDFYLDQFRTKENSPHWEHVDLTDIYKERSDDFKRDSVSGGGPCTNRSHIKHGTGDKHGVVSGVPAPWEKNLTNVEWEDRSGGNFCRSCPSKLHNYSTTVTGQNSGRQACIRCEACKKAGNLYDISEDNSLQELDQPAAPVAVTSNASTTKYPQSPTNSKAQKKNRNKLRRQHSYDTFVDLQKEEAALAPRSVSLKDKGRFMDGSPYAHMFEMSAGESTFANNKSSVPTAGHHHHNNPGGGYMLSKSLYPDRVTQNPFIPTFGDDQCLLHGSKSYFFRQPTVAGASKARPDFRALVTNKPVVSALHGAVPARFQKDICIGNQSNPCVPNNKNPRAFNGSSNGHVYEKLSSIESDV

SMILES | pIC50 [1] | pIC50 [2] | ED50 (Mus musculus [3]) [mg/kg] | ED50 (Mus musculus [4]) [mg/kg] | ED50 (Mus musculus [5]) | ED50 (Mus musculus [6]) [mg/kg]
O=C1Nc2ccc(NC(=O)C(=O)N3CCC(Cc4ccccc4)CC3)cc2CO1 | 6.86 | 7.54 | < 0.1 |  |  | 
O=C(Nc1ccc2[nH]c(=O)[nH]c2c1)C(=O)N1CCC(Cc2ccc(F)cc2)CC1 | 8.30 | 8.70 | > 20 |  |  | 
O=c1[nH]c2ccc([S+]([O-])CCN3CCC(Cc4ccc(F)cc4)CC3)cc2o1 (configuration not stated) [BESONPRODIL] |  |  | 2.4 |  |  | 
Cc1ccc(CC2CCN(C(=O)C(=O)Nc3ccc4c(c3)OCC(=O)N4)CC2)cc1 | 7.77 | 7.74 | 10 |  |  | 
O=C(Nc1ccc2[nH]c(=O)oc2c1)C(=O)N1CCC(Cc2ccc(F)cc2)CC1 [RADIPRODIL] | 8.22 | 8.40 | 7.7 |  |  | 
Cc1ccc(CC2(O)CCN(CCOc3ccc(O)cc3)CC2)cc1 |  | 8.30 |  | 5.9 | inactive | 
Cc1ccc(OC2CCN(C(=O)C(=O)Nc3ccc4[nH]c(=O)sc4c3)CC2)cc1 | 7.77 | 8.10 | 0.2 |  |  | 
O=C(Nc1ccc2[nH]c(=O)[nH]c2c1)C(=O)N1CCC(Cc2ccccc2)CC1 | 8.40 | 8.22 | 14 |  |  | 
C[C@@H]([C@@H](O)c1ccc(O)cc1)N1CCC(O)(c2ccccc2)CC1 [TRAXOPRODIL] |  |  | > 20 |  |  | > 20
Cc1ccc(CC2CCN(C(=O)C(=O)Nc3ccc4c(c3)CC(=O)N4)CC2)cc1 | 7.27 | 7.82 | 0.5 |  |  | 
Cc1ccc(OC2CCN(C(=O)C(=O)Nc3ccc4nc(S)[nH]c4c3)CC2)cc1 | 6.88 | 8.00 | > 20 |  |  | 
O=C(CCN1CCC(Cc2ccc(F)cc2)CC1)c1ccc2nc(O)oc2c1 | 8.10 | 7.32 | 3.7 |  |  | 
O=C(Nc1ccc(O)cc1)C(=O)N1CCC(Cc2ccccc2)CC1 | 7.80 | 7.51 | 9.4 |  |  | 
O=C(Nc1ccc2[nH]c(=O)sc2c1)C(=O)N1CCC(Cc2ccccc2)CC1 | 7.77 | 8.05 | 0.4 |  |  | 
C[C@@H](CN1CCC(Cc2ccccc2)CC1)[C@@H](O)c1ccc(O)cc1 |  |  |  | 5.1 | inactive | 
O=C(c1cc2cc(O)ccc2[nH]1)N1CCC(Cc2ccccc2)CC1 |  | 7.38 | 1.4 |  |  | 
O=C(Nc1ccc2[nH]c(=O)[nH]c2c1)C(=O)N1CCC(Oc2ccc(Cl)cc2)CC1 | 7.59 | 8.10 | > 20 |  |  | 
O=C(Nc1ccc2[nH]c(=O)oc2c1)C(=O)N1CCC(Cc2ccccc2)CC1 | 8.10 | 8.52 | 0.9 |  |  | 
O=C(Nc1ccc2[nH]c(=O)oc2c1)C(=O)N1CCC(Oc2ccc(Cl)cc2)CC1 | 7.40 | 8.15 | 4.4 |  |  | 
